Screening results from PubChem BioAssay.
APJ antagonist: antagonists of human apelin receptor APJ, primary screen, CHO-K1 cells, beta-arrestin complementation, luminescence; inhibition, % at 20 µM; P35414; AID 2521, 2010; 0.32% of 330,000 active;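 active = inhibition above about 40% at 20 µM, limit read from the data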;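 note: cells challenged with 10 nM apelin-13 agonist together with compound; plate controls were apelin-13 plus DMSO wells for no effect and DMSO wells lacking apelin-13 for full effect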
APJ ag: agonists of human apelin receptor APJ, primary screen, CHO-K1 cells, PathHunter beta-arrestin, luminescence; P35414; 0% DMSO wells, 100% apelin; activation, % at 20 µM; 0.11% of 330,000 active; AID 2520, 2010;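 active = activation more than six SD over the plate average, tested at 20 µM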;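 note: 0% = DMSO alone and 100% = apelin-13 at 10 nM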
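Test system: CHO-K1 APJ beta-arrestin complementation cell line. Amount: cell density 1000 per well. Controls: DMSO negative, 10 nM Apelin-13 positive. Signal: luminescent beta-gal fragment complementation, chemiluminescent substrate. Read-out basis: agonist-driven arrestin binding to APJ. Timing: compound stimulation 90 min at 25 °C, detection 60 min.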
CXCR6 inh: CXCR6 receptor inhibitors, primary screen, cell-based, beta-arrestin, luminescence, CHO-K1 PathHunter, 1536-well | 0.36% of 360,000 active | inhibition, % at 20 µM | AID 602244, 2012; in the data active = inhibition above about 34%, passing the limit was not always enough;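 note: antagonist mode with CXCL16 agonist at 10 nM final; 0% = 10 nM CXCL16 with DMSO and 100% = unstimulated wells without agonist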
EBI2 antag: EBI2 receptor antagonists, beta-arrestin recruitment, primary screen, cell-based, luminescence, 7a,25-OHC stimulation, uHTS. 0.81% of 360,000 active. inhibition, % at 5 µM. 7a,25-OHC stimulated; in the data active = inhibition above about 38%;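 note: enzyme fragment complementation signal reports receptor beta-arrestin coupling in cells; 0% = agonist plus DMSO wells and 100% = wells without agonist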
CCR6 antag: CCR6 receptor antagonists, primary screen, cell-based, CHO-K1, luminescence, beta-arrestin, uHTS | C-C chemokine receptor type 6 (Homo sapiens), P51684 | CHO-K1 CCR6 PathHunter beta-arrestin, CCL20-stimulated | inhibition, % at 20 µM | 0.49% of 340,000 active;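 active = compounds whose inhibition of the agonist-driven luminescence signal at 20 µM reaches about 50%, limit read from the data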;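 note: cells stimulated with CCL20 at 14 nM final; plate controls were DMSO with CCL20 for no effect and DMSO without agonist for full effect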
HTR2A ag: mouse Htr2a agonists via beta-arrestin recruitment, primary screen, cell-based, luminescence; 5-hydroxytryptamine receptor 2A (Mus musculus), P35363; CHO-K1 mHTR2A beta-arrestin complementation; percent of 30 µM serotonin response; activation, % at 7.6 µM; 0.66% of 360,000 active; AID 624169, 2012;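 active = activation above a run cutoff, the mean activation of all tested compounds plus 3 SD, cut at about 14% in these data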;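 note: 0% = plate median of compound wells and 100% = 30 µM serotonin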
Target sequence (P35363 whole entry, looked up): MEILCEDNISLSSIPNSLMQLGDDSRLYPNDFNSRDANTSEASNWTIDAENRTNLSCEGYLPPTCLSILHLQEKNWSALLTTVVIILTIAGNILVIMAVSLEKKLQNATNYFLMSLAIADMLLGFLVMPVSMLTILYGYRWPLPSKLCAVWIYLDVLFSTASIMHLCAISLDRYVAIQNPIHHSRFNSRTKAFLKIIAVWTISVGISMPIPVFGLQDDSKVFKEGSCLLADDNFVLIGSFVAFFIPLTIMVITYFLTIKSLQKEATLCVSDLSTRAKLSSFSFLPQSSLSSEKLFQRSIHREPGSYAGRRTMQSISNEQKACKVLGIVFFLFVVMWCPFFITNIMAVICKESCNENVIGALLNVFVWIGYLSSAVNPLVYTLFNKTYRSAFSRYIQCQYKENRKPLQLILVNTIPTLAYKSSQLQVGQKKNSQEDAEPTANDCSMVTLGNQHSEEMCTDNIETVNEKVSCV
OPRM1 ag: OPRM1 agonists via beta-arrestin recruitment, confirmation, counter-screen for mouse HTR2A agonist project, cell-based, luminescence, single concentration; shares compounds with HTR2A ag; U2OS OPRM1 beta-arrestin PathHunter; DMSO 0%, DAMGO 9.3 µM 100%; activation, % at 9.3 µM; 5.3% of 2,300 active; AID 624380, 2012;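 active = mean activation above the mean of DMSO-only wells plus 3 SD, cut at about 0.5% in these data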
m5-HT2A ag conf: mouse HTR2A agonists, beta-arrestin recruitment, confirmation, cell-based, luminescence, CHO-K1 PathHunter, triplicate. shares compounds with HTR2A ag. DMSO 0%, 30 µM serotonin 100%. activation, % at 7.6 µM. 19% of 2,300 active;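 active = mean activation across triplicates above the hit threshold derived in the original primary screen, cut at about 15% in these data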
Starred values were filed as active, the others as inactive; · = no result given. This is a sample that favours compounds with a hit; in the whole collection about 2.1% have one here.

SMILES	APJ antagonist	APJ ag	CXCR6 inh	EBI2 antag	CCR6 antag	HTR2A ag	OPRM1 ag	m5-HT2A ag conf
C[C@H]1CN([C@@H](C)CO)C(=O)c2cc(/C=C/c3ccccc3)cnc2O[C@H]1CN(C)C(=O)c1cccc(F)c1	·	·	1	3	·	17*	-1	-8
COc1cc(C)c(S(=O)(=O)NCc2ccc3c(c2)OCO3)cc1C	-7	-2	0	5	7	29*	0	0
C(=C\c1ccccc1)/CN1CCN(C(c2cc3ccccc3o2)c2nnnn2-c2ccc3c(c2)OCCO3)CC1 (stereo unspecified)	·	·	11	38	·	-7	·	·
COc1ccc(-c2noc(CN(C(=O)c3ccc4c(c3)OCO4)C(C)C)n2)cc1OC	13	5	-5	0	4	16*	-1	-3
Oc1cc2c(cc1O)[C@@H](c1ccccc1)CNCC2	·	·	0	-2	3	19*	0	48*
CCOC(=O)C1CCCN(C(=O)c2cccc3ccccc23)C1 (stereo unspecified)	4	-3	-3	7	1	17*	0	-3
CCC1=NN(C(=O)c2ccccc2O)C(O)(c2ccccc2)C1 (stereo unspecified)	19	-5	20	9	43	7	·	·
CN1CCC(=NNC(=O)CN(c2ccc([N+](=O)[O-])cc2)S(=O)(=O)c2ccccc2)CC1	-1	-2	6	-3	-3	17*	-1	-5
CC(C)N=c1scc(-c2ccco2)n1/N=C/c1ccc(O)c(O)c1	3	2	5	19	7	18*	1.1*	10
C[C@]12c3[nH]c4ccc(Cl)cc4c3CCN1C(=O)[C@@H](CC(=O)NCCN1CCOCC1)C[C@@H]2C(=O)N1CCOCC1	·	·	-6	1	19	3	·	·
C/C(=N\NC(=O)CNC(=O)C1COc2ccccc2O1)c1ccc(Cl)cc1 (stereo unspecified)	17	-1	2	8	7	6	·	·
C#CCOCCOCCOCCNc1nc(N2CCN(C(=O)CCCCCCCCCCNC(=O)Cn3cc(CCCCCN)nn3)CC2)nc(N2CCN(C(=O)CCCCCCCCCCNC(=O)[C@H]([C@@H](C)CC)n3cc(CCCCN=C(N)N)nn3)CC2)n1	22	17	40	-7	-27	-4	·	·
N=C1/C(=C\c2ccc(-c3cc(Cl)cc(Cl)c3)o2)C(=O)N=C2SC=C(c3ccccc3)N12	35	-3	31	17	35	4	·	·
COc1cccc(CNC(=O)CN2C(=O)COc3ccc(S(=O)(=O)N4CCCCC4)cc32)c1	11	-6	6	6	5	16*	-1	-5
Cc1cccc(NC(=O)C2Cc3ccccc3O/C2=N\O)c1 (stereo unspecified)	7	-2	-6	5	12	16*	-1	-3
CC(=O)NC(c1cccs1)c1cc(Cl)c2ccccc2c1O (stereo unspecified)	-14	-1	-16	-25	-23	-4	·	·
O=C(c1ccccc1C(=O)N1CCN(c2ccccc2)CC1)N1CCN(c2ccccc2)CC1	-1	-3	2	11	10	22*	-1	-9
COc1cccc2c1Oc1ncccc1N(C(=O)CCC(=O)NCc1ccccc1Cl)C2	17	1	11	-4	9	17*	0	1
COc1ccc(OC)c(-n2c(-c3ccc(O)cc3O)n[nH]c2=S)c1	-5	2	5	3	5	0	·	·
Cn1c(CNC(=O)c2ccccc2F)nnc1SCC(=O)Nc1nnc(C2CC2)s1	2	1	-6	-7	5	-3	·	·
CCCOc1nc2c(c(=O)n(C)c(=O)n2C)n1C	7	-2	5	3	8	7	·	·
Cc1ccc(Cn2cccc2C2=NC(C)CO2)cc1 (stereo unspecified)	13	1	1	-3	7	14*	0	-6
CCCn1nc(C(=O)Nc2ccc3nc(N4CCOCC4)sc3c2)ccc1=O	-12	9	-13	1	9	21*	0	0
Cc1ccc(C(=O)OCC(=O)NCc2cccs2)cc1C	-8	-4	-8	-2	15	-2	·	·
COc1ccc(-c2cc(C)no2)cc1S(=O)(=O)NCCCN1CCN(c2ccccc2)CC1	1	-1	-4	-1	11	17*	0	26*
SMILES	APJ antagonist	APJ ag	CXCR6 inh	EBI2 antag	CCR6 antag	HTR2A ag	OPRM1 ag	m5-HT2A ag conf
C/C(CC(=O)Nc1ccc(N(C)C)cc1)=N\NC(=O)c1ccccc1Cl	·	·	-4	-6	·	16*	0.9*	3
CSc1nc2sc3c(c2c(=S)[nH]1)CC(C)(C)OC3	-4	-1	0	-2	18	-5	·	·
COc1cc2c(cc1OC)C(C)=NCC2	4	-4	1	-5	-11	-2	·	·
Cc1ccc(S(=O)(=O)N2CCCCC2)cc1NS(=O)(=O)c1ccc(Cl)c(C(=O)O)c1	-7	-3	0	2	2	17*	0	1
Cc1ccc(CNC(=O)Cc2ccc(-n3cccc3)cc2)cc1	-6	-2	-2	-6	-8	1	·	·
COc1ccc(C(=O)O/N=C(\N)Cc2ccc(Cl)c(Cl)c2)cc1OC	-86	12	-43	8	-6	-5	·	·
COc1ccc(NC(=O)CSc2nc3ccc(Nc4nc(N5CCOCC5)nc(N5CCOCC5)n4)cc3s2)cc1	-22	1	5	12	7	15*	0	18*
CCOc1cc(N2CCOCC2)c(OCC)cc1NC(=O)CN1C(=O)NC(CC)(c2ccc(F)cc2)C1=O (stereo unspecified)	·	·	1	-2	-5	15*	-1	1
Fc1ccc(CSc2ccc(-c3ccc4c(c3)OCO4)nn2)cc1	1	0	3	8	5	0	·	·
